According to ChEMBL document CHEMBL1255468 (Antimicrob Agents Chemother, 2010):
Active and inactive are the calls of the source. No cut-off for these calls is given here.

What was measured:
[1] = system: Trypanosoma cruzi; assay: Antitrypanosomal activity against Trypanosoma cruzi Y infected in mouse assessed as decrease in mouse mortality at 200 mg/kg, po after 20 days post infection; format: functional, organism-based; set-up: dose 200 mg/kg
How it was run: (§1)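 Male Swiss mice (6–8 weeks, 18–20 g), 8–10 per group, infected i.p. with 10^4 bloodstream trypomastigotes (Y strain). On dpi 5, a single 200 mg/kg oral gavage dose was given in water with 10% Tween-80. Parasitemia was counted daily from dpi 6 to 21 by the Pizzi-Brener method. Body weight was recorded weekly. Mortality was recorded daily, and cumulative mortality at 40 dpi and M50 were calculated.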

[2] = system: Trypanosoma cruzi; assay: Antitrypanosomal activity against Trypanosoma cruzi Y infected in mouse assessed as decrease in parasitemia in blood at 200 mg/kg, po upto 40 days post infection; format: functional; how it was run: as §1
[3] = system: Trypanosoma cruzi; assay: Antitrypanosomal activity against Trypanosoma cruzi amastigotes infected in mouse peritoneal macrophages assessed as endocytic index after 2 day; format: functional, organism-based; conditions: 48 h
How it was run: (§2)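 Swiss mouse peritoneal macrophages (3 × 10^5/well) were plated for 24 h, then infected with Y-strain trypomastigotes (10:1) in DMEM with 10% FCS for 3 h. Free parasites were washed off, and compounds were added at 2.5–30 µM final for 1–4 days. Cells were fixed in Bouin's solution and stained with Giemsa. Percent infection and endocytic index (parasites/100 cells) were counted, and IC50 was derived. Three independent experiments.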

[4] = system: Mus musculus; assay: Toxicity in mouse assessed as body weight at 400 mg/kg, po after 4 days; format: organism-based; set-up: dose 400 mg/kg, route oral; conditions: in vivo, 96 h
How it was run: (§3)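 Uninfected male Swiss mice, 8–10 per group, received by gavage either a single 400 mg/kg dose or 10 doses of 100 mg/kg (vehicle water with 10% Tween-80). GOT, GPT and urea were measured directly in blood with the Reflotron system, and body weight was recorded. Single-dose toxicity was analyzed 4 days after treatment.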

[5] = system: Trypanosoma cruzi; assay: Antitrypanosomal activity against Trypanosoma cruzi amastigotes infected in mouse peritoneal macrophages assessed as endocytic index after 3 day; format: functional, organism-based; conditions: 72 h; how it was run: as §2
[6] = system: Trypanosoma cruzi; assay: Antitrypanosomal activity against Trypanosoma cruzi trypomastigotes assessed as shrinkage of cell surface and body at 11.6 uM after 24 hrs by scanning electron microscopy; format: functional, organism-based
How it was run: (§4)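 Trypomastigotes (5 × 10^6/ml) were treated for 24 h and adhered to poly-L-lysine coverslips. They were fixed in 2.5% glutaraldehyde in 0.1 M cacodylate (pH 7.2) for 40 min and postfixed for 30 min in 1% OsO4, 0.8% ferricyanide and 2.5 mM CaCl2. Samples were acetone-dehydrated, critical-point dried, gold-coated (20 nm) and examined by scanning EM.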

[7] = system: Trypanosoma cruzi; assay: Antitrypanosomal activity against Trypanosoma cruzi amastigotes infected in mouse peritoneal macrophages assessed as inhibition of infection after 4 day; format: functional, organism-based; conditions: 96 h; how it was run: as §2
[8] = system: Trypanosoma cruzi; assay: Antitrypanosomal activity against Trypanosoma cruzi infected in mouse assessed as decrease in mortality rate at 100 mg/kg, po after 6 days post infection; format: functional, organism-based; set-up: dose 100 mg/kg
How it was run: (§5)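 Male Swiss mice, 8–10 per group, infected i.p. with 10^4 bloodstream trypomastigotes. From dpi 6, mice received 10 consecutive daily gavage doses of 100 mg/kg in water with 10% Tween-80. Parasitemia was read daily on dpi 6–21 by the Pizzi-Brener method. Mortality was noted daily, and %CM at 40 dpi and M50 were calculated.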

[9] = system: Trypanosoma cruzi; assay: Antitrypanosomal activity against Trypanosoma cruzi amastigotes infected in mouse embryo heart muscle cells assessed as endocytic index at 40 uM; format: functional, organism-based
How it was run: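 Mouse embryo heart muscle cells (10^5/well) were plated on gelatin-coated coverslips and infected after 24 h with trypomastigotes at 10:1 parasite/host cell. After another 24 h, cultures were washed and exposed to compounds at 10–40 µM final. At intervals, cells were fixed in Bouin's solution and stained with Giemsa. Percent infection and endocytic index (parasites/100 cells) were counted, and IC50 was derived.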

[10] = system: Trypanosoma cruzi; assay: Antitrypanosomal activity against Trypanosoma cruzi Y infected in mouse assessed as decrease in mouse mortality at 200 mg/kg, po upto 40 days post infection; format: functional, organism-based; set-up: dose 200 mg/kg; how it was run: as §1
[11] = Cytotoxicity against Swiss mouse peritoneal macrophages after 48 hrs by MTT assay; format: cell-based, Peritoneal macrophage cell; conditions: read-out: LC50
How it was run: (§6)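 Uninfected host cells were exposed to compounds at 37°C for 2 days, with compound stocks in DMSO. Cells were Swiss mouse peritoneal macrophages or primary mouse embryo heart muscle cells (18-day embryos, trypsin/collagenase dissociated, gelatin-coated coverslips, DMEM with horse and fetal calf sera, chicken embryo extract). Viability was read by MTT at 490 nm to give LC50.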

[12] = system: Trypanosoma cruzi; assay: Antitrypanosomal activity against Trypanosoma cruzi amastigotes infected in mouse peritoneal macrophages assessed as inhibition of infection after 2 day; format: functional, organism-based; conditions: 48 h; how it was run: as §2
[13] = system: Mus musculus; assay: Toxicity in mouse assessed as GOT level in blood at 400 mg/kg, po after 4 days; format: organism-based; set-up: dose 400 mg/kg, route oral; conditions: in vivo, 96 h; how it was run: as §3
[14] = system: Trypanosoma cruzi; assay: Antitrypanosomal activity against Trypanosoma cruzi amastigotes infected in mouse peritoneal macrophages assessed as endocytic index after 1 day; format: functional, organism-based; conditions: 24 h; how it was run: as §2
[15] = system: Trypanosoma cruzi; assay: Antitrypanosomal activity against Trypanosoma cruzi amastigotes infected in mouse peritoneal macrophages assessed as inhibition of infection after 1 day; format: functional, organism-based; conditions: 24 h; how it was run: as §2
[16] = Cytotoxicity against swiss mouse HMC after 48 hrs by MTT assay; conditions: read-out: LC50; how it was run: as §6
[17] = system: Mus musculus; assay: Toxicity in mouse assessed as GPT level in blood at 400 mg/kg, po after 4 days; format: organism-based; set-up: dose 400 mg/kg, route oral; conditions: in vivo, 96 h; how it was run: as §3
[18] = system: Trypanosoma cruzi; assay: Antitrypanosomal activity against Trypanosoma cruzi infected in mouse assessed as reduction in inflammatory foci in cardiac muscle at 100 mg/kg, po after 6 days post infection; format: functional, organism-based; set-up: dose 100 mg/kg; conditions: Muscle tissue
How it was run: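 Infected mice were dosed by gavage at 100 mg/kg daily for 10 days from dpi 6. Two mice per group were euthanized at 14 dpi. Paraffin heart sections were stained with hematoxylin-eosin. Under a 40× objective, parasite nests and inflammatory foci (≥10 mononuclear cells) were counted per mm2 over 30 fields.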

[19] = system: Trypanosoma cruzi; assay: Antitrypanosomal activity against Trypanosoma cruzi amastigotes infected in mouse peritoneal macrophages assessed as inhibition of infection after 3 day; format: functional, organism-based; conditions: 72 h; how it was run: as §2
[20] = system: Mus musculus; assay: Toxicity in mouse assessed as urea level in blood at 400 mg/kg, po after 4 days; format: organism-based; set-up: dose 400 mg/kg, route oral; conditions: in vivo, 96 h; how it was run: as §3
[21] = Selectivity index, ratio of LC50 for mouse peritoneal macrophages to IC50 for inhibition of Trypanosoma cruzi amastigotes
How it was run: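 SI = LC50/IC50 in peritoneal macrophages. LC50 came from the 2-day MTT assay on uninfected macrophages. Cells were Bouin-fixed and Giemsa-stained, and endocytic index (parasites/100 cells) was counted. Three independent experiments.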

[22] = system: Trypanosoma cruzi; assay: Antitrypanosomal activity against Trypanosoma cruzi trypomastigotes assessed as shortening of flagellum at 11.6 uM after 24 hrs by scanning electron microscopy; format: functional, organism-based; how it was run: as §4
[23] = system: Trypanosoma cruzi; assay: Antitrypanosomal activity against Trypanosoma cruzi amastigotes infected in mouse peritoneal macrophages assessed as endocytic index after 4 day; format: functional, organism-based; conditions: 96 h; how it was run: as §2
[24] = system: Trypanosoma cruzi; assay: Antitrypanosomal activity against Trypanosoma cruzi infected in mouse assessed as decrease in parasitemia in blood at 100 mg/kg, po after 6 days post infection; format: functional; conditions: 144 h; how it was run: as §5

In the case of `Cn1c([N+](=O)[O-])cnc1-c1nnc(N/N=C\c2cc(C(C)(C)C)c(O)c(C(C)(C)C)c2)s1`, the Activity [1] is reported as “inactive” and the Activity [2] is reported as “Active”.
For `Cn1c([N+](=O)[O-])cnc1-c1nnc(N/N=C\c2ccc(O)cc2)s1`, the IC50 [3] was 2900 nM, the Activity [4] was 25.5 g and the IC50 [5] was 3.2 µM. The Activity [6] was “Active”, the IC50 [7] was 1700 nM and the Activity [8] was “inactive”. The Activity [9] was “inactive”, the Activity [10] was “Active” and the CC50 at 48 h [11] was over 100 µM. The IC50 [12] was 6 µM, the Activity [13] was 76.6 U/L and the IC50 [14] was 5 µM. It also gave an IC50 [15] of 7.1 µM, a CC50 at 48 h [16] of over 240 µM and an Activity [17] of 24.4 U/L. For the same compound, the Activity [18] was “Active”, the Activity [2] was 50% and the IC50 [19] was 6.2 µM. For the same compound, the Activity [20] was 58.6 mg/dL, the “Ratio LC50/IC50” value [21] was over 41 and the Activity [22] was “Active”. The IC50 [23] was 1300 nM and the inhibition in vivo at 100 mg/kg [24] was 46%.
For `COc1ccc(/C=N\Nc2nnc(-c3ncc([N+](=O)[O-])n3C)s2)cc1O`, the Activity [10] was “inactive” and the Activity [2] was “inactive”.
For `Cn1c([N+](=O)[O-])cnc1-c1nnc(N/N=C\c2ccc(Cl)cc2)s1`, the Activity [10] was “inactive” and the Activity [2] was “inactive”.
